Experimental findings from ChEMBL document CHEMBL3352298, “Identification of potent orally active factor Xa inhibitors based on conjugation strategy and application of predictable fragment recommender system” (Bioorg Med Chem, 2015) are described below.

The source made the active and inactive calls. The calls are words filed in the database; no cut-off is given here. Some results are limits rather than exact numbers.

For assay [1], the system named is Mus musculus. Nature of the assay: Anticoagulant activity in ICR mouse plasma assessed as prolongation of prothombin time at 100 mg/kg, po after 0.5 to 2 hrs relative to untreated control. Type of assay: functional. The procedure, abridged:
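Male ICR mice (30–37 g) given compound dissolved or suspended in 0.5% methyl cellulose, 100 mg/kg by gastric tube. PT measured by coagulometer at 37 °C with thromboplastin; expressed as fold of vehicle-treated baseline; n = 3.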

Assay [2] concerns the target T1, Coagulation factor X (Homo sapiens, UniProt P00742). Nature of the assay: Inhibition of human factor 10a using S-2222 chromogenic substrate assessed as hydrolysis by microplate reader.
The target of assay [3] is T1, Coagulation factor X. Nature of the assay: Inhibition of human factor 10a using S-2222 chromogenic substrate assessed as hydrolysis at 1.36 uM by microplate reader. The procedure, abridged: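 Purified human fXa with chromogenic substrate S-2222 and inhibitor in 0.05 M Tris-HCl pH 8.4 or 0.15 M NaCl; reaction started with enzyme. Hydrolysis read continuously at 405 nm, 37 °C. Percent inhibition at final inhibitor 1.36 µM, single run.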

The subject of assay [4] is Plasma. The experiment in a line: Anticoagulant activity in mouse plasma assessed as concentration required to prolong prothombin time. It counts as functional. The procedure, abridged: (§1)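 Citrated plasma (human or mouse) spun at 3000 rpm for 10 min and stored at −40 °C. Clotting times read on a coagulometer at 37 °C; PT with thromboplastin, compared with a distilled water control. CT2 (concentration doubling clotting time) taken from each concentration–response curve; three determinations, mean reported.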

Assay [5] deals with Plasma. Nature of the assay: Anticoagulant activity in human plasma assessed as concentration required to double clotting time. Type of assay: functional. The method in brief:
as §1

The target in assay [6] is Prothrombin (Homo sapiens, UniProt P00734). The experiment in a line: Inhibition of human Thrombin using S-2238 chromogenic substrate assessed as hydrolysis by microplate reader.
Assay [7] concerns the target Trypsin (Homo sapiens, UniProt P07477+P07478+P35030). The experiment in a line: Inhibition of human Trypsin using S-2222 chromogenic substrate assessed as hydrolysis by microplate reader.

T1 sequence (P00742 41-179 limits assumed): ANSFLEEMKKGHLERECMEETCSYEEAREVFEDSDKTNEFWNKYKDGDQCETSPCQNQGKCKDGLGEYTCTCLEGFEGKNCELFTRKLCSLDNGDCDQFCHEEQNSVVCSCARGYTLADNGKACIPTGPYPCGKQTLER
T1 sequence (P00742 235-488 limits assumed): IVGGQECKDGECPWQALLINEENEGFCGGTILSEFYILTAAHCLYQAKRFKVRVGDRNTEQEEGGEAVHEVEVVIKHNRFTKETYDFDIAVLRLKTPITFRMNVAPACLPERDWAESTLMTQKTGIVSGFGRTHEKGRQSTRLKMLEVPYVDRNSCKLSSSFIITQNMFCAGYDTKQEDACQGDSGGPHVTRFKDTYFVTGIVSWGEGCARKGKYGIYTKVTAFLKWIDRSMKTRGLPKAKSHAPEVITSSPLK

As for `COc1ccc(NC(=O)c2cccc(O)c2NC(=O)c2ccc(N3CCCN(C)CC3)cc2)nc1.Cl`, the Ratio in assay [1] turned out to be 2.03. The IC50 (commonly the concentration at which inhibition is half-maximal) in assay [2] came out at 220 nM.
For `CN1CCCN(c2ccc(C(=O)Nc3ccccc3C(=O)Nc3ccc4ccccc4n3)cc2)CC1`, in assay [3], the inhibition (as a rule, the relative decrease from the control value, in per cent) is “inactive”.
Take `CN1CCCN(c2ccc(C(=O)Nc3ccccc3C(=O)Nc3ccc(N(C)C)cc3)cc2)CC1`: the inhibition in assay [3] is 24%.
Regarding `COc1ccc(NC(=O)c2ccc(C)c(O)c2NC(=O)c2ccc(N3CCCN(C)CC3)cc2)cc1.Cl`, the Ratio in assay [1] came out at 0.95. Also, the IC50 in assay [2] came out at 61 nM.
With `COc1ccc(NC(=O)c2ccccc2NC(=O)c2ccc(N3CCCN(C)CC3)cc2)cc1Cl`, the inhibition in assay [3] was determined as 39%.
Consider `Cc1ccnc(NC(=O)c2ccccc2NC(=O)c2ccc(N3CCCN(C)CC3)cc2)c1`, for which the inhibition in assay [3] came to 56%.
In the case of `CN1CCCN(c2ccc(C(=O)Nc3ccccc3C(=O)Nc3ccc(Cl)cc3)cc2)CC1`, in assay [3], the inhibition came out at 100%.
For `CN1CCCN(c2ccc(C(=O)Nc3c(O)cccc3C(=O)Nc3ccc(Cl)cn3)cc2)CC1.Cl`, the Ratio in assay [1] is given as 3.61. For the same compound, in assay [2], the 50% inhibitory concentration (IC50) came to 16 nM.
For `Cc1cc(NC(=O)c2ccccc2NC(=O)c2ccc(N3CCCN(C)CC3)cc2)n[nH]1`, the inhibition entry in assay [3] was “inactive”.
Regarding `CN1CCCN(c2ccc(C(=O)Nc3ccccc3C(=O)Nc3ccc(OC(F)(F)F)cc3)cc2)CC1`, the inhibition in assay [3] was 32%.
`Cc1ccccc1NC(=O)c1ccccc1NC(=O)c1ccc(N2CCCN(C)CC2)cc1`: the inhibition in assay [3] was 16%.
Turning to `Cc1ccc(NC(=O)c2cccc(O)c2NC(=O)c2ccc(N3CCCN(C)CC3)cc2)cc1.Cl`, in assay [1], the Ratio came out at 2.11. Besides, the IC50 in assay [2] stood at 68 nM.
With `CS(=O)(=O)c1ccccc1-c1ccc(NC(=O)c2cc(C(F)(F)F)nn2-c2cccc(CN)c2)c(F)c1.Cl`, the figures for the Activity in assay [4] and in assay [5] were 0.7 µM and 0.67 µM, respectively.
In the case of `COc1ccc(NC(=O)c2cccc(O)c2NC(=O)c2ccc(N3CCCN(C)CC3)cc2)cc1.Cl`, the Ratio in assay [1] is 1.97. For the same compound, the IC50 in assay [2] turned out to be 150 nM.
Take `CN1CCCN(c2ccc(C(=O)Nc3ccc(Cl)cc3C(=O)Nc3ccc(Cl)cn3)cc2)CC1.Cl`: the Ratio in assay [1] is on record as 1.21. In addition, in assay [2], the IC50 amounted to 3.6 nM.
As for `Cc1cccc(NC(=O)c2ccccc2NC(=O)c2ccc(N3CCCN(C)CC3)cc2)c1`, in assay [3], the inhibition was found to be 88%.
Take `CN1CCCN(c2ccc(C(=O)Nc3ccccc3C(=O)Nc3ccc(Oc4ccccc4)cc3)cc2)CC1`: the inhibition in assay [3] was 22%.
On to `COc1ccc(NC(=O)c2ccccc2NC(=O)c2ccc(N3CCCN(C)CC3)cc2)cn1`, for which the inhibition in assay [3] is 7%.
As to `COc1ccc(NC(=O)c2cc(Cl)cc(O)c2NC(=O)c2ccc(N3CCCN(C)CC3)cc2)cc1.Cl`, the Ratio in assay [1] is recorded as 3.91. The IC50 in assay [2] was determined as 68 nM.
`Cc1cccc(NC(=O)c2ccccc2NC(=O)c2ccc(N3CCCN(C)CC3)cc2)n1`: the inhibition in assay [3] was 9%.
As to `Cc1ccc(NC(=O)c2ccccc2NC(=O)c2ccc(N3CCCN(C)CC3)cc2)nc1`, in assay [3], the inhibition was 73%.
Regarding `COc1ccc(NC(=O)c2ccccc2NC(=O)c2ccc(N3CCCN(C)CC3)cc2)cc1.Cl`, the Ratio in assay [1] is given as 1.02. Also, in assay [3], the inhibition came to 85%.
Take `Cc1cc(NC(=O)c2ccccc2NC(=O)c2ccc(N3CCCN(C)CC3)cc2)sn1`: the inhibition result in assay [3] was “inactive”.
Consider `CN1CCCN(c2ccc(C(=O)Nc3ccccc3C(=O)Nc3ccccc3Cl)cc2)CC1`, for which the inhibition in assay [3] was found to be 11%.
On to `CN1CCCN(c2ccc(C(=O)Nc3c(O)cccc3C(=O)Nc3ccc(Cl)cc3)cc2)CC1.Cl`, for which the Ratio in assay [1] turned out to be 2.67. In assay [2], the IC50 turned out to be 6.9 nM.
Take `Cc1ccc(NC(=O)c2ccccc2NC(=O)c2ccc(N3CCCN(C)CC3)cc2)cc1`: the inhibition in assay [3] amounted to 94%.
As to `Cc1ccc(NC(=O)c2cccc(O)c2NC(=O)c2ccc(N3CCCN(C)CC3)cc2)nc1.Cl`, in assay [1], the Ratio is reported as 2.13. Also, the IC50 in assay [2] amounted to 290 nM.
As to `CN1CCCN(c2ccc(C(=O)Nc3ccccc3C(=O)Nc3nc4ccccc4[nH]3)cc2)CC1`, in assay [3], the inhibition entry was “inactive”.
With `COc1ccc(NC(=O)c2cccc(O[C@@H]3O[C@H](C(=O)O)[C@@H](O)[C@H](O)[C@H]3O)c2NC(=O)c2ccc(N3CCCN(C)CC3)cc2)cc1`, in assay [2], the IC50 is 66 nM.
Consider `COc1ccc(NC(=O)c2ccccc2NC(=O)c2ccc(N3CCCN(C)CC3)cc2)cc1OC`, for which the inhibition entry in assay [3] was “inactive”.
`COc1cccc(NC(=O)c2ccccc2NC(=O)c2ccc(N3CCCN(C)CC3)cc2)c1`: the inhibition in assay [3] turned out to be 40%.
`CCc1ccc(NC(=O)c2ccccc2NC(=O)c2ccc(N3CCCN(C)CC3)cc2)cc1`: in assay [3], the inhibition turned out to be 15%.
In the case of `CN1CCCN(c2ccc(C(=O)Nc3ccccc3C(=O)Nc3cccc(Cl)c3)cc2)CC1`, the inhibition in assay [3] stood at 76%.
For `CN1CCCN(c2ccc(C(=O)Nc3ccccc3C(=O)Nc3ccccn3)cc2)CC1`, the inhibition in assay [3] was found to be 38%.
As to `CN1CCCN(c2ccc(C(=O)Nc3c(O[C@@H]4O[C@H](C(=O)O)[C@@H](O)[C@H](O)[C@H]4O)cc(Cl)cc3C(=O)Nc3ccc(Cl)cn3)cc2)CC1`, the IC50 in assay [2] was 1.5 nM; in assay [6], above 100000 nM; in assay [7] it was above 100000 nM. In addition, the Activity was determined as 0.28 µM in assay [4] and 0.27 µM in assay [5].
For the compound `CC(C)c1ccc(NC(=O)c2ccccc2NC(=O)c2ccc(N3CCCN(C)CC3)cc2)cc1`, the inhibition in assay [3] worked out at 23%.
In the case of `CN1CCCN(c2ccc(C(=O)Nc3c(O)cc(Cl)cc3C(=O)Nc3ccc(Cl)cn3)cc2)CC1.Cl`, in assay [1], the Ratio is reported as 7.8. In assay [2], the IC50 was 8.7 nM.
